A short description of data set [1]: folding enthalpy; higher = less favourable; fluorescence melt of hairpins on a sequencing array, two-state fit. To be noted: sodium 0.088 M. In short, it runs like this:
(§1)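 To match UV melts, fitted temperatures were raised by 9.35 °C. These fits were bootstrapped two-state models that gave melting temperature and folding enthalpy, combined by inverse variance over four replicates. The input was normalised Cy3 fluorescence of library hairpins with annealed Cy3 and quencher oligos on a sequenced MiSeq flow cell, imaged in 50 mM Na-HEPES pH 8.0, 25 mM NaCl in 2.5 °C steps up to 60 °C.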

The nature of data set [2]: melting temperature; fluorescence melt of hairpins on a sequencing array, two-state fit, raised by 9.35 °C to match UV melts. Particulars: sodium 0.088 M. In short, it runs like this: as §1

For the sequence AAACCGAAAGGTTT (((((....))))), in data set [1], the folding enthalpy was -20.7 kcal/mol. In addition, the Tm in data set [2] amounted to 52.8 °C.
The matching figures for AAAGCGAAAGCTTT (((((....))))): -15.5 kcal/mol and 63.4 °C.
AACAAGAAATTGTT (((((....))))): the folding enthalpy in data set [1] was -7.18 kcal/mol. Also, the Tm in data set [2] came to 23.3 °C.
With AACAGGAAACTGTT (((((....))))), in data set [1], the folding enthalpy was -14.7 kcal/mol. Besides, the Tm in data set [2] stood at 40.5 °C.
Take AACCAGAAATGGTT (((((....))))): the folding enthalpy in data set [1] is -14.8 kcal/mol. The Tm in data set [2] was 40.2 °C.
For AACTGGAAACAGTT (((((....))))), in that order: -16.8 kcal/mol and 38.8 °C.
For AAGTTGAAAAACTT (((((....))))), in that order: -10.6 kcal/mol and 35.4 °C.
On to AATCCGAAAGGATT (((((....))))), for which the folding enthalpy in data set [1] was -17.8 kcal/mol. Also, the Tm in data set [2] came to 52 °C.
Consider AATCTGAAAAGATT (((((....))))), for which the folding enthalpy in data set [1] is -13.1 kcal/mol. Moreover, in data set [2], the Tm came to 34.7 °C.
The matching figures for ACAAAGAAATTTGT (((((....))))): -6.26 kcal/mol and 22.5 °C.
The matching figures for ACATGGAAACATGT (((((....))))): -19.7 kcal/mol and 45 °C.
For ACCCTGAAAAGGGT (((((....))))), in that order: -19.2 kcal/mol and 53.2 °C.
With ACGGGGAAACCCGT (((((....))))), the folding enthalpy in data set [1] was -17.3 kcal/mol. For the same sequence, the Tm in data set [2] was found to be 65.1 °C.
The matching figures for ACGGTGAAAACCGT (((((....))))): -22.9 kcal/mol and 55 °C.
ACGTGGAAACACGT (((((....))))): the folding enthalpy in data set [1] is -22 kcal/mol. Further, in data set [2], the Tm was 55.5 °C.
As for ACTCCGAAAGGAGT (((((....))))), in data set [1], the folding enthalpy is -20.5 kcal/mol. In addition, the Tm in data set [2] was found to be 68.8 °C.
For the sequence ACTGAGAAATCAGT (((((....))))), the folding enthalpy in data set [1] is -19.8 kcal/mol. Besides, the Tm in data set [2] is 34.8 °C.
In the case of ACTGTGAAAACAGT (((((....))))), the folding enthalpy in data set [1] is -21.8 kcal/mol. For the same sequence, the Tm in data set [2] is 46.1 °C.
For AGACGGAAACGTCT (((((....))))), in that order: -21.2 kcal/mol and 53.5 °C.
Regarding AGACTGAAAAGTCT (((((....))))), in data set [1], the folding enthalpy is -16.9 kcal/mol. Moreover, the Tm in data set [2] was found to be 46 °C.
For AGAGAGAAATCTCT (((((....))))), the folding enthalpy in data set [1] was -8.28 kcal/mol. Further, the Tm in data set [2] was 23.2 °C.
For AGCAAGAAATTGCT (((((....))))), in that order: -16 kcal/mol and 39.3 °C.
For AGCCAGAAATGGCT (((((....))))), in that order: -19.1 kcal/mol and 54.4 °C.
For the sequence AGGACGAAAGTCCT (((((....))))), the folding enthalpy in data set [1] is -20.3 kcal/mol. In data set [2], the Tm was 68.5 °C.
The matching figures for AGGAGGAAACTCCT (((((....))))): -18.3 kcal/mol and 45 °C.
The matching figures for AGGATGAAAATCCT (((((....))))): -22.2 kcal/mol and 41.6 °C.
The matching figures for AGGCAGAAATGCCT (((((....))))): -17.6 kcal/mol and 54.7 °C.
With AGTAGCTGAAAAGTTACT ((((.((....)).)))), the folding enthalpy in data set [1] is -20.2 kcal/mol. Besides, the Tm in data set [2] is 36 °C.
The matching figures for AGTCCGAAAGGACT (((((....))))): -18.7 kcal/mol and 68.1 °C.
The matching figures for AGTCTGAAAAGACT (((((....))))): -19.6 kcal/mol and 47 °C.
In the case of AGTGGGAAACCACT (((((....))))), the folding enthalpy in data set [1] was -19.5 kcal/mol. The Tm in data set [2] amounted to 49.8 °C.
The matching figures for AGTGTGAAAACACT (((((....))))): -19.5 kcal/mol and 49.7 °C.
On to AGTTAGAAATAACT (((((....))))), for which the folding enthalpy in data set [1] was -9.79 kcal/mol. Besides, in data set [2], the Tm was determined as 25.8 °C.
For ATCGGGAAACCGAT (((((....))))), in that order: -24.1 kcal/mol and 50.2 °C.
In the case of ATCGTGAAAACGAT (((((....))))), the folding enthalpy in data set [1] is -19.6 kcal/mol. In addition, the Tm in data set [2] came out at 49.5 °C.
For ATGGGGAAACCCAT (((((....))))), in that order: -23.4 kcal/mol and 47.3 °C.
For the sequence ATGGTGAAAACCAT (((((....))))), the folding enthalpy in data set [1] is -21.6 kcal/mol. In data set [2], the Tm worked out at 47.1 °C.
Take ATGTCGAAAGACAT (((((....))))): the folding enthalpy in data set [1] was -19.6 kcal/mol. Further, the Tm in data set [2] was 53.5 °C.
Consider ATTGGGAAACCAAT (((((....))))), for which the folding enthalpy in data set [1] was -16.9 kcal/mol. Besides, in data set [2], the Tm came to 40.3 °C.
For ATTTGGAAACAAAT (((((....))))), in that order: -12.8 kcal/mol and 34.4 °C.
Regarding CAAACCGAAAGGCTTG (((.((....)).))), the folding enthalpy in data set [1] is -27 kcal/mol. In data set [2], the Tm came out at 38.4 °C.
In the case of CAAACGAAAGTTTG (((((....))))), in data set [1], the folding enthalpy is -23 kcal/mol. For the same sequence, in data set [2], the Tm came to 53 °C.
As to CAAGGGAAACCTTG (((((....))))), in data set [1], the folding enthalpy is -27.8 kcal/mol. Moreover, the Tm in data set [2] stood at 43.9 °C.
For the sequence CAATGGAAACATTG (((((....))))), the folding enthalpy in data set [1] is -26 kcal/mol. For the same sequence, in data set [2], the Tm came to 40.6 °C.
For CACGAGAAATCGTG (((((....))))), in that order: -23.5 kcal/mol and 50.6 °C.
Regarding CACGGGAAACCGTG (((((....))))), the folding enthalpy in data set [1] was -30.9 kcal/mol. Besides, the Tm in data set [2] came out at 58.8 °C.
Turning to CACTAGAAATAGTG (((((....))))), the folding enthalpy in data set [1] was -16.9 kcal/mol. Moreover, the Tm in data set [2] came out at 37.2 °C.
For CAGCTGAAAAGCTG (((((....))))), in that order: -25.4 kcal/mol and 58.6 °C.
The matching figures for CAGGAGAAATCCTG (((((....))))): -19.7 kcal/mol and 43.7 °C.
In the case of CAGTAGAAATACTG (((((....))))), the folding enthalpy in data set [1] is -15.3 kcal/mol. The Tm in data set [2] was 38.6 °C.
Take CAGTCGAAAGACTG (((((....))))): the folding enthalpy in data set [1] was -27.2 kcal/mol. For the same sequence, the Tm in data set [2] came to 61.4 °C.
Consider CAGTTGAAAAACTG (((((....))))), for which the folding enthalpy in data set [1] is -20.9 kcal/mol. Further, in data set [2], the Tm was 44.7 °C.
Consider CATACGAAAGTATG (((((....))))), for which, in data set [1], the folding enthalpy was -25.1 kcal/mol. For the same sequence, the Tm in data set [2] stood at 50.4 °C.
With CATTGGAAACAATG (((((....))))), the folding enthalpy in data set [1] is -22.2 kcal/mol. For the same sequence, the Tm in data set [2] worked out at 42.3 °C.
Turning to CCAATGAAAATTGG (((((....))))), the folding enthalpy in data set [1] is -18.1 kcal/mol. For the same sequence, the Tm in data set [2] turned out to be 41.9 °C.
Take CCACGGAAACGTGG (((((....))))): the folding enthalpy in data set [1] is -21.2 kcal/mol. Also, in data set [2], the Tm was found to be 69.2 °C.
For CCACTGAAAAGTGG (((((....))))), in that order: -25.3 kcal/mol and 54.5 °C.
The matching figures for CCATAGAAATATGG (((((....))))): -11.6 kcal/mol and 35.2 °C.
The matching figures for CCATTGAAAAATGG (((((....))))): -22.2 kcal/mol and 41.6 °C.
Consider CCCTAGAAATAGGG (((((....))))), for which the folding enthalpy in data set [1] is -20.7 kcal/mol. The Tm in data set [2] came out at 38.2 °C.
For the sequence CCTCGGAAACGAGG (((((....))))), the folding enthalpy in data set [1] was -25.8 kcal/mol. Besides, in data set [2], the Tm was determined as 55.7 °C.
With CGAAACGGAAACGTCTCG (((.(((....))).))), the folding enthalpy in data set [1] is -27.3 kcal/mol. The Tm in data set [2] came to 39 °C.
For CGAACGGAAACGTAGTCG ((((((....)))..))), in that order: -10.8 kcal/mol and 26.4 °C.
For CGAACGGAAACGTATCG ((((((....))).))), in that order: -19.2 kcal/mol and 36.1 °C.
For CGAACGGAAACGTTCTCG ((((((....)))..))), in that order: -11.2 kcal/mol and 36.8 °C.
In the case of CGAAGCGGAAACGCTCG (((.(((....)))))), in data set [1], the folding enthalpy is -22.7 kcal/mol. For the same sequence, the Tm in data set [2] was found to be 53.5 °C.
CGAATCCGGAAACGGTCG (((..(((....)))))): the folding enthalpy in data set [1] was -11.9 kcal/mol. The Tm in data set [2] turned out to be 33.6 °C.
For CGACACCGGAAACGGTCG (((..(((....)))))), in that order: -13.7 kcal/mol and 42 °C.
The matching figures for CGACAGAAATGTCG (((((....))))): -26.1 kcal/mol and 52.9 °C.
As for CGACCGGAAACGGAGTCG ((((((....)))..))), the folding enthalpy in data set [1] was -27.2 kcal/mol. Also, the Tm in data set [2] came out at 45.4 °C.
For CGACCGGAAACGGCGTCG ((((((....)))..))), in that order: -18.1 kcal/mol and 50.2 °C.
For CGACCGGAAACGGCTCG ((((((....))).))), in that order: -28.8 kcal/mol and 48.2 °C.
Take CGACCGGAAACGGTGTCG ((((((....)))..))): the folding enthalpy in data set [1] was -14.8 kcal/mol. In data set [2], the Tm came to 43 °C.
On to CGACTCGGAAACGATCG (((.(((....)))))), for which the folding enthalpy in data set [1] is -31.8 kcal/mol. In addition, the Tm in data set [2] was 40.5 °C.
For CGAGACGGAAACGTTCG (((.(((....)))))), in that order: -26.3 kcal/mol and 40.9 °C.
The matching figures for CGAGCCGGAAACGGTTCG (((.(((....))).))): -40.1 kcal/mol and 56 °C.
The matching figures for CGAGCGCGGAAACGCTCG (((..(((....)))))): -29.8 kcal/mol and 68.5 °C.
With CGAGCGGAAACGCAATCG ((((((....)))..))), the folding enthalpy in data set [1] was -19.3 kcal/mol. For the same sequence, the Tm in data set [2] was 38.7 °C.

For the origin of these results see the array DNA melting data of Ke et al. (doi:10.1101/2024.01.08.574731).
